In the library only some 3.5% were active in any assay of this set; here they are far more common.
MrgX1 PAM: positive allosteric modulators of MrgX1, primary screen, HEK293 cells, Fluo-4 calcium flux; Mas-related G-protein coupled receptor member X1 (Homo sapiens), Q96LB2; FDSS; hits give high values; B-score at 10 µM; 0.63% of 310,000 active; AID 588675, 2011;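 active means plate-corrected calcium response at least 3 library SD above typical, normal starting fluorescence, not activating the receptor alone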;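 further: compound read alongside a low EC10 to EC30 dose of BAM8-22 agonist; peak minus trough fluorescence over baseline measured at the second addition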
Target sequence (Q96LB2 whole entry, looked up): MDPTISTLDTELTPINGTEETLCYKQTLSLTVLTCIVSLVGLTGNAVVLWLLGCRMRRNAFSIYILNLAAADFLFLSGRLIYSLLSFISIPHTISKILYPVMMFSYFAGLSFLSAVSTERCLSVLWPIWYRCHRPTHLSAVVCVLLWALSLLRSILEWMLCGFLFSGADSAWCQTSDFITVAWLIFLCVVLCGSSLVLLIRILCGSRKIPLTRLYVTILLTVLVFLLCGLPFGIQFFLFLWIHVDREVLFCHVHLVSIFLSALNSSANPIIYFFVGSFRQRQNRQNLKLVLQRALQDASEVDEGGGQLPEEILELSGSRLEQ
RGS4 inh: RGS4 inhibitors, primary screen, cell-based, HEK293 M3R inducible RGS4, calcium flux; Fluo-4 calcium flux; hits give high values; triggered by carbachol at its EC20; 0.45% of 310,000 active; AID 463165, 2010; Regulator of G-protein signaling 4 (Homo sapiens), P49798; B-score at 10 µM;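 active means B-score, a plate-corrected calcium signal, over three deviations above library mean, with baseline fluorescence within five deviations of library mean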;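 further: RGS4 expression induced by doxycycline in cells with stable M3 receptor; B-score is computed from the integrated fluorescence ratio over baseline after carbachol; higher B-score means a larger calcium signal and so more RGS4 inhibition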
Target sequence (P49798 whole entry, looked up): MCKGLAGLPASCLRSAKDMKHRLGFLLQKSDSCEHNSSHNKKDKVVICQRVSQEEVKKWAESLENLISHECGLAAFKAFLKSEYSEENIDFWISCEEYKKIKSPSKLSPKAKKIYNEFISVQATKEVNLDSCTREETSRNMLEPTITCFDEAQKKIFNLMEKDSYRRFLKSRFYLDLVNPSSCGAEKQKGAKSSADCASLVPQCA
RGS4 act: RGS4 potentiators or activators, primary screen, cell-based, HEK293 M3R inducible RGS4, calcium flux; carbachol calcium flux Fluo4; hits give low values; B-score at 10 µM; 0.92% of 310,000 active; AID 463111, 2010;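 active means B-score of the integrated calcium signal more than 4 SD below the library mean, with starting fluorescence not abnormally high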;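 further: negative B-score means reduced calcium response which marks RGS4 activation or potentiation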
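Reagent: ECmax carbachol challenge; Test system: M3R-expressing HEK293 line, RGS4 induced by doxycycline; Schedule: overnight RGS4 induction, 30 min dye load 37 °C, 20 min compound RT; Detection: calcium dye Fluo4 fluorescence; Read-out: Agonist-evoked peak-minus-minimum fluorescence over baseline, integrated ratio, B score.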
MrgX1 ag: agonists of human MrgX1 receptor, primary screen, HEK293 cells, Fluo-4 calcium flux | Fluo-4 calcium fluorescence, agonist mode; hits give high values | AID 588627, 2011 | 0.44% of 310,000 active | B-score at 10 µM;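 active means calcium response B-score plate-corrected fluorescence ratio at least 3 library SD, with starting fluorescence B-score inside 5 SD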
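Test system: HEK293 cells stably expressing human MrgX1 receptor; Input: fifteen thousand cells per well; Dosing: compound delivered in addition one of three; Schedule: overnight seeding, then 1 h dark dye loading; Technique: Fluo-4 NW calcium fluorescence; Measure: B-scored fluorescence response ratio; Controls: positive and negative controls per plate.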
MrgX1 antagonist: antagonists of human MrgX1 receptor, primary screen, HEK293 cells, Fluo-4 calcium flux | Mas-related G-protein coupled receptor member X1 (Homo sapiens), Q96LB2 | BAM8-22 antagonism; hits give low values | B-score at 10 µM | 1.3% of 310,000 active;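 active means calcium-response B-score plate-corrected more than 3 library SD below zero, starting fluorescence within 5 deviations, no agonist response on first addition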;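 further: peak minus trough fluorescence over baseline after final BAM8-22 challenge near maximal dose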
Large screens that a line does not name were inactive.

COc1ccc(S(=O)(=O)CC(=O)c2cc3cccc(C)c3oc2=O)cc1	MrgX1 ag 42
C#CCOCCOCCOCCNc1nc(N2CCN(C(=O)CCCCCCCCCCNC(=O)Cn3cc(C[C@@H](C)O)nn3)CC2)nc(N2CCN(C(=O)CCCCCCCCCCNC(=O)[C@@H]([C@H](C)CC)n3cc(CCCCCN)nn3)CC2)n1	MrgX1 PAM 6.9 (no result: RGS4 inh, RGS4 act)
Cc1cccc(-c2nc3c(c(=O)c4ccccc4n3C)c(=O)n2-c2ccccc2)c1	none
CC(C)(C)n1nnnc1C(c1cccnc1)N(Cc1ccccc1)Cc1cccs1 (stereo not drawn)	MrgX1 antagonist -6
CCSc1nnc2c(n1)[nH]c1c(C)cccc12	none
CCOc1ccccc1Nc1nnc(SCc2nnc(-c3cc(OC)c(OC)c(OC)c3)o2)s1	MrgX1 antagonist -6.2
CCOc1ccc(N2CC(C(=O)Nc3nnc(Cc4ccccc4)s3)CC2=O)cc1 (stereo not drawn)	none
COC(=O)CC1COc2ccccc2N1C(=O)/C=C/c1ccccc1 (stereo not drawn)	none
CN1CCN(C(c2cccc(Cl)c2)c2ccccc2Cl)CC1 (stereo not drawn)	RGS4 act -8
CCOC(=O)N1CCN(C(=O)CSCC(=O)Nc2nc(-c3ccc(-c4ccccc4)cc3)cs2)CC1	MrgX1 antagonist -6.4
CC(C)NC(=O)COC(=O)Cn1[nH]c(=O)c2ccccc2c1=O	none
COc1cc(N=c2ssnc2Cl)c(OC)cc1Cl	MrgX1 ag 40
NC(=O)COc1ccc(-c2noc(COc3ccccc3[N+](=O)[O-])n2)cc1	none
COc1cccc(-c2c(C(=O)N/N=C/c3ccc(C)s3)nnn2-c2nonc2N)c1	none
O=[N+]([O-])c1ccc2nc(NS(=O)(=O)c3ccc(Cl)cc3)sc2c1	MrgX1 PAM 11
COc1ccc(S(=O)(=O)N2CCN(C(=O)c3ccc([N+](=O)[O-])o3)CC2)cc1	none
COc1cccc(S(=O)(=O)Nc2cccc(C(=O)N3CCOCC3)c2)c1	RGS4 act -7.52
O=C(CN1C(=O)NC2NC(=O)NC21)NC1CCCCC1 (stereo not drawn)	none
O=C(NC1(C(F)(F)F)NC(=O)N(C2CCCCC2)C1=O)c1cccs1 (stereo not drawn)	none
CCOC(=O)Nc1ccc2c(c1)N(C(=O)N1CCN(C)CC1)c1ccccc1S2	RGS4 act -7.3
CCOC(=O)CCC(=O)NNC(=O)COc1ccc(C(C)C)cc1Br	none
Cc1nn(C)c(C)c1CCC(=O)O	none
COc1cc(SC)ccc1C(=O)N(Cc1ccccc1)c1ccccn1	none
CCN(CC)CCOC(=O)c1ccc(NC(=O)/C=C/c2cccs2)cc1	RGS4 act -7.1
O=S(=O)(c1cccc(-c2csc(N/N=C/c3ccco3)n2)c1)N1CCOCC1	RGS4 act -8.6
N#Cc1c(N(CCO)CCO)nc(N)c2c(N)nc3c(c12)CC(=O)N3Cc1cccs1	MrgX1 antagonist -4.5
Cc1cc(O)c(/C=N/OCc2ccc(Cl)cc2Cl)c(=O)o1	none
CC[C@H](C)Cc1cn([C@@H](CCCCNC(=O)OC(C)(C)C)C(=O)NCCCCCCCCCCC(=O)N2CCN(C(=O)OC(C)(C)C)CC2)nn1	MrgX1 antagonist -7.07 (no result: RGS4 inh, RGS4 act)
CC(C(=O)N1CCCc2ccccc21)N1CCN(S(=O)(=O)c2ccccc2F)CC1 (stereo not drawn)	none
CCCC1NC(C(=O)O)Cc2c1[nH]c1ccccc21 (stereo not drawn)	none
COCCN=c1scc(-c2cccs2)n1/N=C(\C)c1ccco1	MrgX1 PAM 15
CNC(=O)C(=O)NCC1CCCN1S(=O)(=O)c1cccs1 (stereo not drawn)	none
CC1CCN(CCOc2cccc(Br)c2)CC1	none
COc1ccccc1N1CCN(CCC(=O)Nc2ccc(F)cc2)CC1	none
CC(C)=CCc1c(O)cc2oc3c(CC=C(C)C)c(O)c(O)c(CC=C(C)C)c3c(=O)c2c1O	MrgX1 antagonist -5.6
O=C1C(Cl)=C(Nc2ccc3cn[nH]c3c2)C(=O)c2ccccc21	MrgX1 antagonist -9.6
CC(C)c1ccc(/C=C(\c2nc3ccccc3[nH]2)S(=O)(=O)c2ccccc2)cc1	none
COc1cc(/C=C2/SC(=S)NC2=O)ccc1OS(=O)(=O)c1ccc(C)cc1	MrgX1 antagonist -4.72
COCCNC(=O)c1ccc(CN2CCC(Cc3ccccc3)CC2)cc1	none
CCCCCCCCNC(=O)c1ccc(C)cc1	MrgX1 ag 32
Oc1ccccc1C1CC(c2cccs2)=NC(c2ccc(Cl)cc2)N1 (stereo not drawn)	MrgX1 PAM 7.4
O=C(Cn1cc2c(n1)CCCC2)Nc1cc(-c2cccc(Cl)c2)no1	none
COC(=O)c1ccc2c(c1)C(=O)/C(=C/c1ccc(O)cc1)O2	MrgX1 antagonist -5.31
COc1cc2[nH]c(=O)n(CCCCCC(=O)N3CC=C(c4ccccc4)CC3)c(=O)c2cc1OC	RGS4 act -8.8
O=S(Cc1cc(Sc2ccccc2)nc(-c2ccccc2)n1)c1ccccc1 (stereo not drawn)	MrgX1 PAM 10
COc1ccc(-n2c(C)cc(/C=C(\C#N)C(=O)NCc3ccco3)c2C)cc1	MrgX1 antagonist -4.9
CN(C)C1(CNC(=S)Nc2ccccc2C(F)(F)F)CCCCC1	none
CC(C)c1ccc(C(=O)NNC(=O)c2ccncc2)cc1	none
COc1ccc(/C=N/Nc2cc(C)nc3c(C)cccc23)cc1	MrgX1 antagonist -4.6
Cn1c(Sc2ccccc2Cl)c(C=O)c2ccccc21	RGS4 act -8.5
CCOC(=O)c1c(NC(=O)CN2C(=O)CN(C)C2=O)sc(C)c1C	none
COC(=O)CCCCCCCCCCN1CCCCC1	RGS4 act -9.2
COc1ccc(-n2c3c(cc(C(=O)N4CCC(C)CC4)c2=O)C(=O)CC(C)(C)C3)cc1	none
CCCCOc1ccc(C(=O)CCN2CCOCC2)cc1	none
COCCn1c(=O)[nH]c(=O)c2c(C(F)(F)F)cc(-c3cccs3)nc21	none
Cc1csc(N/N=C/c2c(F)cccc2Cl)n1	MrgX1 PAM 9.8
N#C/C(=C\c1ccc(Cl)cc1)c1nc(-c2ccco2)cs1	MrgX1 antagonist -6.2
CC(OCCN1CCCC1)(c1ccc(F)cc1)c1ccc(F)cc1	RGS4 act -7.5

High-throughput results (PubChem)
